Reference: ChEMBL document CHEMBL4364287, “Enhanced Inhibition of Influenza A Virus Adhesion by Di- and Trivalent Hemagglutinin Inhibitors” (J Med Chem, 2019)
Activity calls are given as the source filed them. No cut-off for these calls is given here.

What was measured:
[1] = system: Influenza A virus (A/Netherlands/178/1995(H3N2)); assay: Potency index, ratio of compound 7 IC50 to test compound IC50 for inhibition of sensor loaded biotinylated-LAMP1 binding to Influenza A virus (A/Netherlands/178/1995(H3N2)) H3 hemagglutinin expressed in Influenza virus WU95
[2] = Inhibition of sensor loaded biotinylated-LAMP1 binding to Influenza A virus (A/Netherlands/178/1995(H3N2)) H3 hemagglutinin expressed in Influenza virus WU95 in presence of NA inhibitor oseltamivir carboxylate by biolayer interferometric analysis
Outline: (§1)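 OctetRed BLI: streptavidin sensors were saturated with biotinylated LAMP1 in PBS pH 7.4. They were dipped into WU95 (8 HAU, 2.5 × 10^8 particles per well) preincubated 4 h at room temperature with compound and 10 µM (end concentration) oseltamivir carboxylate. Initial binding rate was compared with a no-compound control.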

[3] = system: Influenza A virus (A/Netherlands/178/1995(H3N2)); assay: Inhibition of sensor loaded biotinylated-LAMP1 binding to Influenza A virus (A/Netherlands/178/1995(H3N2)) H3 hemagglutinin expressed in Influenza virus WU95 at 20 uM in presence of NA inhibitor oseltamivir carboxylate by biolayer interferometric analysis; outline: as §1
[4] = Inhibition of Influenza A virus (A/Netherlands/178/1995(H3N2)) H3 hemagglutinin expressed in Influenza virus WU95 assessed as reduction in human erythrocytes hemagglutination preincubated for 4 hrs followed by erythrocytes addition and measured after 2 hrs; type: cell-based
Outline: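 Four hemagglutination units of virus were preincubated 4 h at room temperature with limiting compound dilutions in the presence of oseltamivir carboxylate. Then 0.5% (v/v) erythrocytes were added for 2 h at 4 °C. The lowest inhibiting concentration was recorded; two experiments were run in duplicate and means are reported.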

[5] = system: Influenza A virus (A/Netherlands/178/1995(H3N2)); assay: Potency index, ratio of compound 8 IC50 to test compound IC50 for Inhibition of Influenza A virus (A/Netherlands/178/1995(H3N2)) H3 hemagglutinin expressed in Influenza virus WU95 assessed as reduction in human erythrocytes hemagglutination; type: cell-based
Influenza A virus [6] = assay: (§2) Antiviral activity against Influenza A virus WU95 expressing Influenza A virus (A/Netherlands/178/1995(H3N2)) H3 hemagglutinin infected in MDCK2 cells at 20 nM preincubated with virus for 4 hrs followed by cell infection and measured after 2 hrs by DAPI staining-based assay; type: functional, organism-based
Outline: (§3)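 WU95 was preincubated 4 h at room temperature in Opti-mem with or without 15 µM compound, ±10 µM oseltamivir carboxylate. The mixture was diluted 500-fold onto confluent MDCK-II for 2 h, giving end concentrations of 30 nM compound, 20 nM OC and MOI 0.01. Cells were washed, kept overnight at 37 °C with 10 nM bafilomycin, then fixed and nucleoprotein-immunostained.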

Influenza A virus [7] = assay: as §2, with “assessed as reduction in virus-induced cytopathogenicity” for “at 20 nM”, “3 days” for “2 hrs”; type: functional, organism-based
Outline: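 WU95 virus was preincubated 4 h at room temperature in Opti-mem with varying compound concentrations. It was then inoculated onto confluent MDCK-II cells at MOI 0.005 and held 3 days with 1 µg/ml TPCK-trypsin to allow multiple rounds of infection. Cells were fixed and DAPI-stained, and monolayers inspected visually; absence of stained cells was taken as cell killing.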

[8] = system: Influenza A virus (A/Bilthoven/1761/1976(H3N2)); assay: Inhibition of sensor loaded biotinylated-LAMP1 binding to Influenza A virus (A/Bilthoven/1761/1976(H3N2)) H3 hemagglutinin expressed in Influenza virus VI75 at 3 uM by biolayer interferometric analysis
Outline: (§4)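 BLI with streptavidin sensors loaded to saturation with biotinylated LAMP1 (PBS, pH 7.4). VI75 virus was preincubated 4 h at room temperature with 3 µM compound, without or with 10 µM oseltamivir carboxylate. Initial virus binding rate was compared with a compound-free control.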

MDCK-II = assay: Cytotoxicity against MDCK2 cells assessed as reduction in cell viability measured after 24 hrs by WST1 assay; type: cell-based, Canis lupus familiaris; conditions: dog
Outline: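 MDCK-II cells were incubated 24 h in Opti-mem with compounds at different concentrations. Cell number and viability were then read by WST-1 assay.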

[9] = system: Influenza A virus (A/Netherlands/178/1995(H3N2)); assay: Inhibition of sensor loaded biotinylated-LAMP1 binding to Influenza A virus (A/Netherlands/178/1995(H3N2)) H3 hemagglutinin expressed in Influenza virus WU95 at 3 uM in presence of NA inhibitor oseltamivir carboxylate by biolayer interferometric analysis; outline: as §1
[10] = system: Influenza A virus (A/Bilthoven/1761/1976(H3N2)); assay: Inhibition of sensor loaded biotinylated-LAMP1 binding to Influenza A virus (A/Bilthoven/1761/1976(H3N2)) H3 hemagglutinin expressed in Influenza virus VI75 at 3 uM in presence of NA inhibitor oseltamivir carboxylate by biolayer interferometric analysis; outline: as §4
Influenza A virus [11] = assay: Antiviral activity against Influenza A virus WU95 expressing Influenza A virus (A/Netherlands/178/1995(H3N2)) H3 hemagglutinin infected in MDCK2 cells preincubated with virus for 4 hrs followed by cell infection and measured at 7 hrs post-infection by DAPI staining-based assay; type: functional, organism-based
Outline: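 Single-cycle infection: WU95 in Opti-mem was preincubated 4 h at room temperature with varying compound concentrations. Confluent MDCK-II cells were inoculated in triplicate at MOI 0.005 and fixed at 7 h post-infection in methanol (−20 °C, 5 min). Cells were immunostained for nucleoprotein (HB65, Alexa 488 secondary), counterstained with DAPI, and infected cells per well were counted.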

Influenza A virus [12] = assay: as §2, with “cells at 30 nM preincubated” for “cells at 20 nM preincubated”, “2 hrs in presence of 20 nM NA inhibitor oseltamivir carboxylate by DAPI” for “2 hrs by DAPI”; type: functional, organism-based; outline: as §3
Influenza A virus [13] = assay: Antiviral activity against Influenza A virus WU95 expressing Influenza A virus (A/Netherlands/178/1995(H3N2)) H3 hemagglutinin infected in MDCK2 cells at 30 nM preincubated with virus for 4 hrs followed by cell infection and measured after 2 hrs by DAPI staining-based assay; type: functional, organism-based; outline: as §3

CC(=O)N[C@H]1[C@H]([C@H](O)[C@H](O)CO)O[C@@](OC[C@H]2O[C@@H](O[C@H]3[C@H](O)[C@@H](O)[C@H](OCc4cn([C@@H]5O[C@H](CO)[C@@H](n6cc(-c7ccc(-c8cn([C@H]9[C@H](O)[C@@H](O)[C@H](n%10cc(CO[C@@H]%11O[C@H](CO)[C@@H](O[C@@H]%12O[C@H](CO[C@]%13(C(=O)O)C[C@H](O)[C@@H](NC(C)=O)[C@H]([C@H](O)[C@H](O)CO)O%13)[C@H](O)[C@H](O)[C@H]%12O)[C@H](O)[C@H]%11O)nn%10)O[C@@H]9CO)nn8)cc7)nn6)[C@H](O)[C@H]5O)nn4)O[C@@H]3CO)[C@H](O)[C@@H](O)[C@H]2O)(C(=O)O)C[C@@H]1O
Ratio IC50 [1]: 23
IC50 [2]: 13 µM

CC(=O)N[C@H]1[C@H](O[C@H]2[C@@H](O)[C@@H](CO)O[C@@H](O[C@H]3[C@H](O)[C@@H](O)[C@H](n4cc(-c5ccc(-c6cn(CCCC(=O)Nc7cccc(-c8cc(-c9cccc(NC(=O)CCCn%10cc(-c%11ccc(-c%12cn([C@@H]%13O[C@H](CO)[C@@H](O[C@@H]%14O[C@H](CO)[C@H](O)[C@H](O[C@@H]%15O[C@H](CO)[C@@H](O[C@@H]%16O[C@H](CO)[C@H](O)[C@H](O)[C@H]%16O)[C@H](O)[C@H]%15NC(C)=O)[C@H]%14O)[C@H](O)[C@H]%13O)nn%12)cc%11)nn%10)c9)cc(-c9cccc(NC(=O)CCCn%10cc(-c%11ccc(-c%12cn([C@@H]%13O[C@H](CO)[C@@H](O[C@@H]%14O[C@H](CO)[C@H](O)[C@H](O[C@@H]%15O[C@H](CO)[C@@H](O[C@@H]%16O[C@H](CO)[C@H](O)[C@H](O)[C@H]%16O)[C@H](O)[C@H]%15NC(C)=O)[C@H]%14O)[C@H](O)[C@H]%13O)nn%12)cc%11)nn%10)c9)c8)c7)nn6)cc5)nn4)O[C@@H]3CO)[C@@H]2O)O[C@H](CO)[C@@H](O[C@@H]2O[C@H](CO)[C@H](O)[C@H](O)[C@H]2O)[C@@H]1O
inhibition [3]: inactive

CC(=O)N[C@H]1[C@H]([C@H](O)[C@H](O)CO)O[C@@](OC[C@H]2O[C@@H](O[C@H]3[C@H](O)[C@@H](O)[C@H](OCc4cn(CCCC(=O)Nc5cccc(-c6cc(-c7cccc(NC(=O)CCCn8cc(CO[C@@H]9O[C@H](CO)[C@@H](O[C@@H]%10O[C@H](CO[C@]%11(C(=O)O)C[C@H](O)[C@@H](NC(C)=O)[C@H]([C@H](O)[C@H](O)CO)O%11)[C@H](O)[C@H](O)[C@H]%10O)[C@H](O)[C@H]9O)nn8)c7)cc(-c7cccc(NC(=O)CCCn8cc(CO[C@@H]9O[C@H](CO)[C@@H](O[C@@H]%10O[C@H](CO[C@]%11(C(=O)O)C[C@H](O)[C@@H](NC(C)=O)[C@H]([C@H](O)[C@H](O)CO)O%11)[C@H](O)[C@H](O)[C@H]%10O)[C@H](O)[C@H]9O)nn8)c7)c6)c5)nn4)O[C@@H]3CO)[C@H](O)[C@@H](O)[C@H]2O)(C(=O)O)C[C@@H]1O
Ki [4]: 53 µM
Ratio IC50 [5]: 7
Ratio IC50 [1]: 20
IC50 [2]: 15 µM

C#CCO[C@@H]1O[C@H](CO)[C@@H](O[C@@H]2O[C@H](CO[C@]3(C(=O)O)C[C@H](O)[C@@H](NC(C)=O)[C@H]([C@H](O)[C@H](O)CO)O3)[C@H](O)[C@H](O)[C@H]2O)[C@H](O)[C@H]1NC(C)=O
IC50 [2]: 304 µM

CCC(CC)O[C@@H]1C=C(C(=O)O)C[C@H](N)[C@H]1NC(C)=O
Activity (Influenza A virus [6]): Active

CC(=O)N[C@H]1[C@H](O[C@H]2[C@@H](O)[C@@H](CO)O[C@@H](O[C@H]3[C@H](O)[C@@H](O)[C@H](OCc4cn(CCCC(=O)Nc5cccc(-c6cc(-c7cccc(NC(=O)CCCn8cc(CO[C@@H]9O[C@H](CO)[C@@H](O[C@@H]%10O[C@H](CO)[C@H](O)[C@H](O[C@@H]%11O[C@H](CO)[C@@H](O[C@@H]%12O[C@H](CO[C@]%13(C(=O)O)C[C@H](O)[C@@H](NC(C)=O)[C@H]([C@H](O)[C@H](O)CO)O%13)[C@H](O)[C@H](O)[C@H]%12O)[C@H](O)[C@H]%11NC(C)=O)[C@H]%10O)[C@H](O)[C@H]9O)nn8)c7)cc(-c7cccc(NC(=O)CCCn8cc(CO[C@@H]9O[C@H](CO)[C@@H](O[C@@H]%10O[C@H](CO)[C@H](O)[C@H](O[C@@H]%11O[C@H](CO)[C@@H](O[C@@H]%12O[C@H](CO[C@]%13(C(=O)O)C[C@H](O)[C@@H](NC(C)=O)[C@H]([C@H](O)[C@H](O)CO)O%13)[C@H](O)[C@H](O)[C@H]%12O)[C@H](O)[C@H]%11NC(C)=O)[C@H]%10O)[C@H](O)[C@H]9O)nn8)c7)c6)c5)nn4)O[C@@H]3CO)[C@@H]2O)O[C@H](CO)[C@@H](O[C@@H]2O[C@H](CO[C@]3(C(=O)O)C[C@H](O)[C@@H](NC(C)=O)[C@H]([C@H](O)[C@H](O)CO)O3)[C@H](O)[C@H](O)[C@H]2O)[C@@H]1O
Activity (Influenza A virus [7]): Active
inhibition [8]: Active
Activity (MDCK-II): Non-Toxic
inhibition [9]: Active
inhibition [10]: Active
IC50 (Influenza A virus [11]): 15 µM
Ratio IC50 [1]: 71
IC50 [2]: 4.3 µM

CC(=O)N[C@H]1[C@H](O[C@H]2[C@@H](O)[C@@H](CO)O[C@@H](O[C@H]3[C@H](O)[C@@H](O)[C@H](n4cc(-c5ccc(-c6cn(CCCC(=O)Nc7cccc(-c8cc(-c9cccc(NC(=O)CCCn%10cc(-c%11ccc(-c%12cn([C@@H]%13O[C@H](CO)[C@@H](O[C@@H]%14O[C@H](CO)[C@H](O)[C@H](O[C@@H]%15O[C@H](CO)[C@@H](O[C@@H]%16O[C@H](CO[C@]%17(C(=O)O)C[C@H](O)[C@@H](NC(C)=O)[C@H]([C@H](O)[C@H](O)CO)O%17)[C@H](O)[C@H](O)[C@H]%16O)[C@H](O)[C@H]%15NC(C)=O)[C@H]%14O)[C@H](O)[C@H]%13O)nn%12)cc%11)nn%10)c9)cc(-c9cccc(NC(=O)CCCn%10cc(-c%11ccc(-c%12cn([C@@H]%13O[C@H](CO)[C@@H](O[C@@H]%14O[C@H](CO)[C@H](O)[C@H](O[C@@H]%15O[C@H](CO)[C@@H](O[C@@H]%16O[C@H](CO[C@]%17(C(=O)O)C[C@H](O)[C@@H](NC(C)=O)[C@H]([C@H](O)[C@H](O)CO)O%17)[C@H](O)[C@H](O)[C@H]%16O)[C@H](O)[C@H]%15NC(C)=O)[C@H]%14O)[C@H](O)[C@H]%13O)nn%12)cc%11)nn%10)c9)c8)c7)nn6)cc5)nn4)O[C@@H]3CO)[C@@H]2O)O[C@H](CO)[C@@H](O[C@@H]2O[C@H](CO)[C@H](O)[C@H](O)[C@H]2O)[C@@H]1O
Ki [4]: 10.3 µM
inhibition [8]: Active
Activity (Influenza A virus [12]): Active
Ratio IC50 [5]: 35
inhibition [9]: Active
Activity (Influenza A virus [13]): Active
inhibition [10]: Active
Ratio IC50 [1]: 428
IC50 [2]: 0.71 µM
